Results published in ChEMBL document CHEMBL1131041 (J Med Chem, 1998).

Columns and labels:
Cavia porcellus = organism: Cavia porcellus; assay: Partial agonist activity expressed as inhibition of contraction of guinea pig ileal longitudinal muscle myenteric plexus (GPI) at 1 uM conc.; type: functional, organism-based; details: Muscle tissue
Outline: (§1)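 Agonist action on electrically driven tissues at 37 °C: GPI (1 g tension, 0.4-ms pulses) and Mg-free MVD (0.5 g, 2-ms pulses), 0.1 Hz. Percent inhibition of contraction height read 10 min after 1 μM compound; for stronger agonists, IC50 from concentration–response curves (2–4 tissues, nonlinear least squares). Selectivity = GPI IC50/MVD IC50.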

[1] = biological target: Delta-type opioid receptor (Mus musculus, UniProt P32300); assay: Partial agonist activity expressed as inhibition of contraction of mouse vas deferens (MVD) smooth muscle at 1 uM conc.; type: functional, tissue-based, Muscle tissue; outline: as §1
[2] = biological target: Delta-type opioid receptor (Mus musculus) (UniProt P32300); assay: Displacement of DPDPE from Opioid receptor delta 1 of mouse vas deferens (MVD)smooth muscle
Outline: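 Mouse vas deferens (male ICR, 25–40 g) in Mg-free oxygenated Krebs at 37 °C, 0.5 g tension; transmural 0.1 Hz, 2-ms pulses, supramaximal voltage. Control DPDPE curve first; then 1 μM compound 30 min, 30 min wash, cumulative DPDPE curve (3-min steps) repeated. IC50 ratio = shifted/control IC50; Ke = [antagonist]/(ratio − 1); n ≥ 3.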

[3] = biological target: T1, Kappa-type opioid receptor (Cavia porcellus, UniProt P41144); assay: Displacement of [125I]OXY from Opioid receptor kappa 2b of guinea pig brain membranes (pretreated with BIT(mu) and FIT(delta) and in the presence of (-)U50,488)
Outline: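 Guinea pig brain membranes depleted of μ/δ sites by BIT and FIT, labelled with 0.01 nM [125I]IOXY in presence of 5 μM (−)U50,488. Incubation 4–6 h at 4 °C in 50 mM Tris-HCl pH 7.4 with 10 mM NaCl, protease inhibitors and 1 μg/mL captopril.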

[4] = biological target: T1, Kappa-type opioid receptor; assay: Displacement of [3H]U-69593 from Opioid receptor kappa 1 of guinea pig brain membranes (pretreated with BIT and FIT to block mu and delta sites)
Outline: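 Guinea pig brain membranes pretreated with BIT and FIT, labelled with [3H]U69,593. Incubation 4–6 h at 25 °C in 50 mM Tris-HCl pH 7.4 with protease inhibitors and 1 μg/mL captopril. Nonspecific binding with 1 μM U69,593. 8–10 concentrations, twice.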

Mu-type opioid receptor = Mu-type opioid receptor (Rattus norvegicus, UniProt P33535); assay: Displacement of [3H]DAMGO from Opioid receptor mu 1 of rat brain membranes; type: cell membranes, Membrane
Outline: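 Rat brain membranes labelled with [3H]DAMGO. Incubation 4 h at 25 °C in 50 mM Tris-HCl pH 7.4 with protease inhibitor cocktail. Nonspecific binding defined with 20 μM levallorphan. 8–10 test concentrations, run twice; IC50 and slope factor derived.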

[5] = biological target: T2, Delta-type opioid receptor (Rattus norvegicus, UniProt P33533); assay: Displacement of [3H]DADLE from morphine-insensitive Opioid receptor delta 1 (presence of 50 nM morphine) of rat brain membranes; type: cell membranes, Membrane
Outline: (§2)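 Rat brain membranes pretreated with (+)-trans-[…], labelled with 2.0 nM [3H]DADLE, plus 50 nM morphine (δcx-2) or 300 nM DELT-II (δcx-1). Incubation 4–6 h at 25 °C in 10 mM Tris-HCl pH 7.4 with 100 mM NaCl, 3 mM MnCl2, 2 μM GTP, 5 mM 2-mercaptoethanol and protease inhibitors. 8–10 concentrations, twice.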

[6] = biological target: T2, Delta-type opioid receptor; assay: Displacement of [3H]DADLE from morphine-sensitive Opioid receptor delta 1 (presence of 300 nM DELT-II) of rat brain membranes; type: cell membranes, Membrane; outline: as §2
[7] = biological target: T2, Delta-type opioid receptor; assay: Displacement of [3H]DADLE from Opioid receptor delta 1 of rat brain membranes (DAMGO quenching mu receptor); type: cell membranes, Membrane
Outline: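 Rat brain membranes labelled with [3H]DADLE. Incubation 3–4 h at 25 °C in 10 mM Tris-HCl pH 7.4 with 100 mM choline chloride, 3 mM MnCl2, 100 nM DAMGO (μ block) and protease inhibitors. Levallorphan 20 μM for nonspecific binding. 8–10 concentrations, duplicate runs.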

[8] = Relative affinity for guinea pig kappa1 and rat delta receptors
[9] = biological target: Opioid receptors; mu & delta (Homo sapiens) (UniProt P41143+P35372); assay: IC50 selectivity for mu receptor of guinea pig Ileum (GPI) and delta receptor of delta opioid receptor of mouse vas deferens (MVD) smooth muscle preparation; type: tissue-based; outline: as §1
[10] = biological target: Opioid receptors; mu & delta (Rattus norvegicus) (UniProt P33533+P33535); assay: Relative affinity for mu and delta receptors in rat brain membranes; type: cell membranes
Chain of Opioid receptors; mu & delta (Rattus norvegicus) (P33533 whole entry, looked up): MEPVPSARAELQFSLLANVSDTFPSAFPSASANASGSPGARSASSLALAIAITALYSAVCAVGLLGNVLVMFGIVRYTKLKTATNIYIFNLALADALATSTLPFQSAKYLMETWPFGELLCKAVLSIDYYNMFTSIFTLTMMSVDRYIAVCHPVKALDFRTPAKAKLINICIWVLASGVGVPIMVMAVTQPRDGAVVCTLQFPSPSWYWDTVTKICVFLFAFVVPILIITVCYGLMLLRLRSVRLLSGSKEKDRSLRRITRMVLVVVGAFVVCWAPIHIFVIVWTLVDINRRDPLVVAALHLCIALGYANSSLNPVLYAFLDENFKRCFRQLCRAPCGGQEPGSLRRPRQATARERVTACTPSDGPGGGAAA
Chain of Opioid receptors; mu & delta (Rattus norvegicus) (P33535 whole entry, looked up): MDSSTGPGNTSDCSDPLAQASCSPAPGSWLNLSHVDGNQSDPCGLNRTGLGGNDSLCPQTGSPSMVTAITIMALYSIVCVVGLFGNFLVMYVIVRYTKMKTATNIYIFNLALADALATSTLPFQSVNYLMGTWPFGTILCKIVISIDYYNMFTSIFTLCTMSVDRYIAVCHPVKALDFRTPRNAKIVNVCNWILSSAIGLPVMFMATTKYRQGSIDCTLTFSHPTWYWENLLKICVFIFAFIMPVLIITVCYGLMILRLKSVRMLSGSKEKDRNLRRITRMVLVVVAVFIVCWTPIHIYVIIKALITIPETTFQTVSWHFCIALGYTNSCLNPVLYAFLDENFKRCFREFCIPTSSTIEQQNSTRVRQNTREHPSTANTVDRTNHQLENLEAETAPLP

T2 sequence (P33533 whole entry): as the sequence (P33533 whole entry, looked up) above
T1 sequence (P41144 whole entry): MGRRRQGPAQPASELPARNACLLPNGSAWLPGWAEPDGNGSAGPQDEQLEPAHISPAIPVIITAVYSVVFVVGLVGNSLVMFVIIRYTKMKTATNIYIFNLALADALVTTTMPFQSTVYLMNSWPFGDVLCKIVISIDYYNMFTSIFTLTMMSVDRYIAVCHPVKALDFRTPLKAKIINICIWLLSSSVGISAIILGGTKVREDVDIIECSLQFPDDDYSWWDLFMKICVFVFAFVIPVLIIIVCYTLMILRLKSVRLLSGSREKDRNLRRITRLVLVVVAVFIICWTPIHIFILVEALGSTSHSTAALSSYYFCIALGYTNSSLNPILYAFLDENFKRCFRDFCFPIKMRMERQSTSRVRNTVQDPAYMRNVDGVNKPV
Chain of Delta-type opioid receptor (Mus musculus, UniProt P32300) (P32300 whole entry): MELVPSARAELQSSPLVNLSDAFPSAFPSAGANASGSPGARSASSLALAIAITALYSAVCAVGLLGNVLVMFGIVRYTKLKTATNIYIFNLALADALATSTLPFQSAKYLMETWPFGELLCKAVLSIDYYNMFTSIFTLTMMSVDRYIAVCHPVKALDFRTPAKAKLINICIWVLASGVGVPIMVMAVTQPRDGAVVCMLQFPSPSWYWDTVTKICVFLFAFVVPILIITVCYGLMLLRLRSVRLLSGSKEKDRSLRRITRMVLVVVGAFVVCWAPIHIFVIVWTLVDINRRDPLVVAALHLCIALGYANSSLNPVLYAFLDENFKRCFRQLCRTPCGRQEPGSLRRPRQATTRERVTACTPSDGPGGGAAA
Chain of Delta-type opioid receptor (Mus musculus) (P32300 whole entry): as above
Chain of Opioid receptors; mu & delta (Homo sapiens) (P35372 whole entry, looked up): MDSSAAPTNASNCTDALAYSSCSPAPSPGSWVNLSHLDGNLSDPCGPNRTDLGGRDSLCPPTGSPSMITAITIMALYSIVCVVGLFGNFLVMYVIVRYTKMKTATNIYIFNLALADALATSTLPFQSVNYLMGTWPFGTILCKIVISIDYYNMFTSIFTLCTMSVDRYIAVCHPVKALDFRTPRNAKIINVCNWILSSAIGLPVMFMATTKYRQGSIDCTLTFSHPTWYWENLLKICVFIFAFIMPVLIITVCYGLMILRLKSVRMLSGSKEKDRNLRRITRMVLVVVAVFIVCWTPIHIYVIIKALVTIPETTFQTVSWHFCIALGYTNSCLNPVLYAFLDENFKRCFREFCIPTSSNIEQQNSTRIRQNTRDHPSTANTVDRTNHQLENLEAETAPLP
Chain of Opioid receptors; mu & delta (Homo sapiens) (P41143 whole entry, looked up): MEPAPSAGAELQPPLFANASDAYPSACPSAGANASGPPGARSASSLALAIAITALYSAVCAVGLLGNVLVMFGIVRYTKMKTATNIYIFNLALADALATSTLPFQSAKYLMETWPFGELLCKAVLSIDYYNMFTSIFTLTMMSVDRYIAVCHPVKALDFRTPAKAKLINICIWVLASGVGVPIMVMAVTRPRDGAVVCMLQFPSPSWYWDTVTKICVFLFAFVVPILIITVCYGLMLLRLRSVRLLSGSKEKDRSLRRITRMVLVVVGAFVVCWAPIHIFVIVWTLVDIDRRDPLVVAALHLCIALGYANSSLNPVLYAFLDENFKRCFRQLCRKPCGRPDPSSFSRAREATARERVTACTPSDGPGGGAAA
Chain of Mu-type opioid receptor (P33535 whole entry): as the sequence (P33535 whole entry, looked up) above

SMILES: Oc1ccc2c3c1OC1c4[nH]c5cc(Oc6ccccc6)ccc5c4C[C@@]4(O)[C@@H](C2)N(CC2CC2)CC[C@]314 (some centres not stated)
- IC50 (Cavia porcellus): 2300 nM
- IC50 [1]: 3000 nM
- Ke [2]: 4.6 nM
- Ki [3]: 175 nM
- Ki [4]: 236 nM
- Ki (Mu-type opioid receptor): 235 nM
- Ki [5]: 4.9 nM
- Ki [6]: 89.4 nM
- Ki [7]: 6.4 nM
- Selectivity ratio [8]: 37
- Selectivity ratio [9]: 0.8
- Selectivity ratio [10]: 37
